# Where a chain is given by its changes, count along the chain named. The source made the active and inactive calls.
# Assays:
# [1] = target: T1, Lysosomal acid glucosylceramidase (Homo sapiens) (UniProt P04062); assay: Binding affinity to recombinant Gcase assessed as change in melting temperature at 400 uM by fluorescence thermal shift technique
# T1 sequence (whole entry): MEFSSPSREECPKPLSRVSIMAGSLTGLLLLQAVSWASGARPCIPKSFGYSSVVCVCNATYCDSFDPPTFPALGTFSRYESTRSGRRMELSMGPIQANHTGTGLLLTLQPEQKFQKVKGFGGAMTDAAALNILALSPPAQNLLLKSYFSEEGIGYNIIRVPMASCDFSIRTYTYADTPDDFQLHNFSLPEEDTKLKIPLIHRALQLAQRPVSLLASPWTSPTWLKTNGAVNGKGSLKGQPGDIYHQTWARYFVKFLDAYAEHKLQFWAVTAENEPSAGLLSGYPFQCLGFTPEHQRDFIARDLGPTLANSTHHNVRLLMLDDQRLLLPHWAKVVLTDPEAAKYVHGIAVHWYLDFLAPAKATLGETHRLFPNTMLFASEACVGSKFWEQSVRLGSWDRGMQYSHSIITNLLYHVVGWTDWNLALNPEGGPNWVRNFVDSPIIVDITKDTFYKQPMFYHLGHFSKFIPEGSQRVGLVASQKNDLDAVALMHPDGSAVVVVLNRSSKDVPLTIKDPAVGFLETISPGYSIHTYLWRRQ
# Outline: (§1)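 Differential scanning fluorometry on recombinant wild-type GC at 2 μM final with SYPRO Orange, in 150 mM phosphate/citrate pH 4.8. 12-point DMSO dilution series, final 0.1–600 μM, 2% DMSO final; DMSO-only control. Heated 20 to 95 °C at 0.1 °C/s. Fluorescence read at 490 nm excitation, 575 nm emission. Tm derived from melt curves; shift is relative to the protein-only control.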
# [2] = target: T1, Lysosomal acid glucosylceramidase (Homo sapiens); assay: Binding affinity to recombinant Gcase assessed as change in melting temperature at 300 uM by fluorescence thermal shift technique; outline: as §1
# [3] = target: T1, Lysosomal acid glucosylceramidase (Homo sapiens)
# [4] = target: T1, Lysosomal acid glucosylceramidase (Homo sapiens); assay: Increase of GCase trafficking to lysosomes in human fibroblast cells assessed as colocalization of Gcase with Lamp2 at 5 uM after 5 days by immunofluorescence method; format: cell-based
# Outline: (§2)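 Primary dermal fibroblasts from N370S/N370S Gaucher patients and a control, in chamber slides. Compounds given for five days, range 1 nM to 25 μM. Cells fixed in 3% paraformaldehyde and permeabilized with 0.1% Triton-X. Stained with rabbit anti-GCase R386 (1:500) and mouse anti-LAMP1 or LAMP-2 (1:100), then Alexa-conjugated secondaries and DAPI. Imaged by confocal microscopy for GC/LAMP2 colocalization.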
# [5] = tested on: T2, Lysosomal acid glucosylceramidase (Homo sapiens), P04062 [N409S]; assay: Increase of GCase N370S mutant trafficking to lysosomes in human fibroblast cells assessed as colocalization of Gcase with Lamp2 at 5 uM after 5 days by immunofluorescence method; format: cell-based; outline: as §2
# T2 sequence (whole entry): T1 sequence (whole entry) with N409S
# [6] = Inhibition of alpha-galactosidase
# [7] = target: T1, Lysosomal acid glucosylceramidase (Homo sapiens); remark: listed apart in the source
# [8] = Inhibition of alpha-glucosidase
# [9] = target: T1, Lysosomal acid glucosylceramidase (Homo sapiens); assay: Binding affinity to recombinant Gcase assessed as change in melting temperature at 500 uM by fluorescence thermal shift technique; outline: as §1
# [10] = target: T1, Lysosomal acid glucosylceramidase (Homo sapiens); remark: listed apart in the source
# [11] = target: T1, Lysosomal acid glucosylceramidase (Homo sapiens); remark: listed apart in the source
# [12] = target: T1, Lysosomal acid glucosylceramidase (Homo sapiens); remark: listed apart in the source
# [13] = target: T1, Lysosomal acid glucosylceramidase (Homo sapiens); remark: listed apart in the source
# [14] = target: T1, Lysosomal acid glucosylceramidase (Homo sapiens); assay: Binding affinity to recombinant Gcase assessed as change in melting temperature at 600 uM by fluorescence thermal shift technique; outline: as §1
# [15] = target: T1, Lysosomal acid glucosylceramidase (Homo sapiens); remark: listed apart in the source
# [16] = target: T1, Lysosomal acid glucosylceramidase (Homo sapiens); assay: Increase of GCase trafficking to lysosomes in human fibroblast cells assessed as colocalization of Gcase with Lamp2 at 10 uM after 5 days by immunofluorescence method; format: cell-based; outline: as §2
# [17] = tested on: T2, Lysosomal acid glucosylceramidase (Homo sapiens), P04062 [N409S]; assay: Increase of GCase N370S mutant trafficking to lysosomes in human fibroblast cells assessed as colocalization of Gcase with Lamp2 at 10 uM after 5 days by immunofluorescence method; format: cell-based; outline: as §2
# [18] = tested on: T2, Lysosomal acid glucosylceramidase (Homo sapiens), P04062 [N409S]; assay: Activity at recombinant Gcase N370S mutant in human spleen homogenates assessed as hydrolysis of 4-MU-beta-D-glucose at 50 uM; format: tissue-based
# Outline: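 Enzyme source: human spleen homogenate, 27 μg/well, in 50 mM citric acid/K2PO4 buffer pH 5 with 0.01% Tween20. Compound pin-transferred and preincubated 5 min at room temperature. Substrate 4MU-β-glc at 1 mM final, 45 min at 37 °C. Stopped with 1 M NaOH/1 M glycine pH 10. Fluorescence read at 365 nm excitation, 440 nm emission.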
Structure (SMILES),Activity [6],Activity [8],Activity [18],also measured
COc1ccccc1S(=O)(=O)N1CCN(c2nc(-c3cccs3)nc3ccccc23)CC1,inactive,inactive,–,ΔTm [1]: 8.09 °C; ΔTm [2]: 7.48 °C; ΔTm [3]: 0.6 °C; Activity [4]: Active; Activity [5]: Active; ΔTm [7]: -0.01 °C; ΔTm [9]: 7.69 °C; ΔTm [10]: 6.86 °C; ΔTm [11]: 0.55 °C; ΔTm [12]: -0.76 °C; ΔTm [13]: 3.97 °C
O=S(=O)(c1ccc2c(c1)OCCO2)N1CCN(c2nc(-c3cccs3)nc3ccccc23)CC1,inactive,inactive,–,ΔTm [1]: 22.8 °C; ΔTm [14]: 24.3 °C; ΔTm [2]: 22.8 °C; ΔTm [3]: 0.37 °C; Activity [4]: Active; Activity [5]: Active; ΔTm [7]: 11.7 °C; ΔTm [9]: 23.4 °C; ΔTm [10]: 20.7 °C; ΔTm [11]: 0.24 °C; ΔTm [12]: 13.3 °C; ΔTm [15]: 5.39 °C; ΔTm [13]: 19.3 °C
O=S(=O)(c1ccc2ccccc2c1)N1CCN(c2nc(-c3cccs3)nc3ccccc23)CC1,inactive,inactive,–,ΔTm [1]: 19.9 °C; ΔTm [2]: 19.8 °C; ΔTm [3]: -1.33 °C; Activity [16]: Active; ΔTm [7]: 4.35 °C; ΔTm [10]: 17.3 °C; ΔTm [11]: -0.19 °C; Activity [17]: Active; ΔTm [12]: 10.8 °C; ΔTm [15]: 1.6 °C; ΔTm [13]: 14.5 °C
OC[C@H]1CNC[C@@H](O)[C@@H]1O,inactive,inactive,–,ΔTm [1]: 9.56 °C; ΔTm [2]: 8.98 °C; ΔTm [3]: 0.4 °C; Activity [16]: Active; ΔTm [7]: 5.5 °C; ΔTm [9]: 8.75 °C; ΔTm [10]: 8.25 °C; ΔTm [11]: 1.16 °C; Activity [17]: Active; ΔTm [12]: 6.72 °C; ΔTm [13]: 7.94 °C
Cc1ccc(S(=O)(=O)N2CCN(c3nc(C(N)=O)nc4ccccc34)CC2)cc1,inactive,inactive,inactive,–
O=S(=O)(c1ccc(Cl)cc1)N1CCN(c2nc(-c3cccc(Br)c3)nc3ccccc23)CC1,inactive,inactive,inactive,–
Cc1ccc(S(=O)(=O)N2CCN(c3nc(-c4cncnc4)nc4ccccc34)CC2)cc1,inactive,inactive,inactive,–
Cc1ccc(S(=O)(=O)N2CCN(c3nc(-c4cccs4)nc4ccccc34)CC2)cc1,inactive,inactive,–,ΔTm [3]: 0.03 °C; ΔTm [7]: 0.84 °C; ΔTm [10]: 11 °C; ΔTm [11]: -0.09 °C; ΔTm [12]: 5.18 °C; ΔTm [15]: -1.4 °C; ΔTm [13]: 9.89 °C
CN1CCN(c2nc(-c3cccs3)nc3ccccc23)CC1,inactive,inactive,inactive,–
Cc1ccc(S(=O)(=O)N2CCN(c3nc(-c4cccs4)nc4c3ncn4COC(=O)C(C)(C)C)CC2)cc1,inactive,inactive,inactive,–
O=S(=O)(c1ccc(F)cc1)N1CCN(c2nc(-c3ccccc3)nc3cc(Cl)ccc23)CC1,inactive,inactive,inactive,–
Cc1ccc(S(=O)(=O)N2CCN(c3nc(-c4ncccn4)nc4ccccc34)CC2)cc1,inactive,inactive,inactive,–
O=S(=O)(c1ccccc1)N1CCN(c2nccc(-c3cccs3)n2)CC1,inactive,inactive,inactive,–
Cc1ccc(S(=O)(=O)N2CCN(c3nc(C#N)nc4ccccc34)CC2)cc1,inactive,inactive,inactive,–
Cc1ccc(S(=O)(=O)N2CCN(c3nc(-c4cccs4)cc4ccccc34)CC2)cc1,inactive,inactive,inactive,–
Cc1ccc(-c2nc(N3CCN(S(=O)(=O)c4ccc(F)cc4)CC3)c3ccc(Cl)cc3n2)cc1,inactive,inactive,inactive,–
Cc1ccc(S(=O)(=O)N2CCN(c3nc(-c4cccs4)nc4[nH]cnc34)CC2)cc1,inactive,inactive,inactive,–
CCN1CCN(c2nc(-c3cccs3)nc3ccccc23)CC1,inactive,inactive,inactive,–
O=S(=O)(c1ccc(Cl)cc1)N1CCN(c2nc(-c3ccc(Cl)cc3)nc3ccccc23)CC1,inactive,inactive,inactive,–
Cc1ccc(S(=O)(=O)N2CCN(c3nc(-c4ccc(F)cc4)nc4cc(Cl)ccc34)CC2)cc1,inactive,inactive,inactive,–

# Source: ChEMBL document CHEMBL1671789, “Evaluation of quinazoline analogues as glucocerebrosidase inhibitors with chaperone activity” (J Med Chem, 2011)
